According to ChEMBL document CHEMBL1152768, “4-Benzyloxy-gamma-sultone derivatives: discovery of a novel family of non-nucleoside inhibitors of human cytomegalovirus and varicella zoster virus” (J Med Chem, 2009):
pEC50: −log10 of the molar value.

Experiments:
Human betaherpesvirus 5 [1] = assay: Antiviral activity against HCMV Davis infected in human HEL cells assessed inhibition of virus-induced cytopathicity after 7 days postinfection; assay type: functional, organism-based; details: Human betaherpesvirus 5, Davis, 168 h
Summary of the method: (§1)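 HEL fibroblasts were infected at 100 PFU. After 2 h, residual virus was removed and medium with test compound was added at several concentrations, in duplicate. Cells were incubated 7 days at 37 °C, fixed with ethanol and stained with Giemsa.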

Human betaherpesvirus 5 [2] = assay: Antiviral activity against HCMV AD169 infected in human HEL cells assessed inhibition of virus-induced cytopathicity after 7 days postinfection; assay type: functional, organism-based; details: Human betaherpesvirus 5, AD169, HEL, 168 h; summary of the method: as §1
Human alphaherpesvirus 3 [3] = assay: Antiviral activity against thymidine kinase expressing Varicella zoster virus Oka infected in human HEL cells assessed reduction in viral plaque formation; assay type: functional, organism-based; details: Human alphaherpesvirus 3, Oka
Summary of the method: (§2)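 Confluent HEL cell monolayers were inoculated with VZV at 20 PFU per well. Residual virus was removed after 2 h, and compound was added at varying concentrations, in duplicate.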

Human alphaherpesvirus 3 [4] = assay: Antiviral activity against thymidine kinase deficient Varicella zoster virus 07/1 infected in human HEL cells assessed reduction in viral plaque formation; assay type: functional, organism-based; details: Human alphaherpesvirus 3, HEL; summary of the method: as §2
[5] = Cytotoxicity against human HEL cells assessed as morphological alteration after 3 days; assay type: cell-based
Summary of the method: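 HEL cultures were examined under the microscope. MCC was recorded as the compound concentration causing a microscopically detectable alteration of normal cell morphology.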

[6] = Cytotoxicity against human HEL cells assessed as reduction of growth after 3 days; assay type: cell-based
Summary of the method: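 HEL cells were seeded at 5 × 10³ cells/well and grown 24 h before compound was added at different concentrations. After 3 days at 37 °C, cells were counted with a Coulter counter. CC50, the concentration halving growth relative to untreated controls, was read from plots of cell number (% of control) against concentration.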

Human betaherpesvirus 5 [7] = assay: Antiviral activity against ganciclovir-resistant HCMV AD169 clone 4 infected in HEL cells assessed as inhibition of virus-induced cytopathicity; assay type: functional, organism-based; details: Human betaherpesvirus 5, AD169, HEL
Human betaherpesvirus 5 [8] = assay: Antiviral activity against foscarnet-resistant HCMV AD169 clone C infected in HEL cells assessed as inhibition of virus-induced cytopathicity; assay type: functional, organism-based; details: Human betaherpesvirus 5, AD169, HEL
Human betaherpesvirus 5 [9] = assay: Antiviral activity against cidofovir HCMV AD169 clone 5 infected in human HEL cells assessed as inhibition of virus-induced cytopathicity; assay type: functional, organism-based; details: Human betaherpesvirus 5, AD169, HEL
Human betaherpesvirus 5 [10] = assay: Antiviral activity against PMEDAP-resistant HCMV AD169 clone 4 infected in HEL cells assessed as inhibition of virus-induced cytopathicity; assay type: functional, organism-based; details: Human betaherpesvirus 5, AD169, HEL
Human betaherpesvirus 5 [11] = assay: Antiviral activity against HPMPA-resistant HCMV AD169 clone 2 mutant infected in HEL cells assessed as inhibition of virus-induced cytopathicity; assay type: functional, organism-based; details: Human betaherpesvirus 5, AD169, HEL
Human betaherpesvirus 5 [12] = assay: Antiviral activity against acyclovir-resistant HCMV AD169 clone 1 infected in HEL cells assessed as inhibition of virus-induced cytopathicity; assay type: functional, organism-based; details: Human betaherpesvirus 5, AD169, HEL
Human betaherpesvirus 5 [13] = assay: Antiviral activity against wild type HCMV AD169 infected in HEL cells assessed as inhibition of virus-induced cytopathicity; assay type: functional, organism-based; details: Human betaherpesvirus 5, AD169, HEL
Summary of the method: (§3)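 HEL fibroblast cultures infected at 100 PFU input. After 2 h, residual virus was removed and compound-containing medium was added at varying concentrations, in duplicate. Cells were incubated 7 days at 37 °C, ethanol-fixed and Giemsa-stained, and cytopathicity was scored microscopically.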

Human betaherpesvirus 5 [14] = assay: Antiviral activity against wild type HCMV Davis infected in HEL cells assessed as inhibition of virus-induced cytopathicity; assay type: functional, organism-based; details: Human betaherpesvirus 5, Davis; summary of the method: as §3

Structure (SMILES)	pEC50 (Human betaherpesvirus 5 [1])	pEC50 (Human betaherpesvirus 5 [2])	pEC50 (Human alphaherpesvirus 3 [3])	pEC50 (Human alphaherpesvirus 3 [4])	MCC at 72 h [5] [µM]	CC50 at 72 h [6] [µM]	pEC50 (Human betaherpesvirus 5 [7])	pEC50 (Human betaherpesvirus 5 [8])	pEC50 (Human betaherpesvirus 5 [9])	pEC50 (Human betaherpesvirus 5 [10])	pEC50 (Human betaherpesvirus 5 [11])	pEC50 (Human betaherpesvirus 5 [12])	pEC50 (Human betaherpesvirus 5 [13])	pEC50 (Human betaherpesvirus 5 [14])
CCC1(Cc2ccccc2)OS(=O)(=O)C=C1OCc1ccc(Br)cc1 (racemic)	5.22	5.00	5.08	5.20	80	171								
CCC1(Cc2ccccc2)OS(=O)(=O)C=C1OCc1ccc([N+](=O)[O-])cc1 (racemic)	< 4.10	< 3.40	4.10	4.27	≥ 80	< 200								
O=C(O)P(=O)(O)O [FOSCARNET]							4.70	4.02	4.96	4.20	4.89	4.46	4.89	4.96
O=c1[nH]c(=O)n([C@H]2C[C@H](O)[C@@H](CO)O2)cc1/C=C/Br [BRIVUDINE]			7.82	3.85	> 150	600								
CCC1(Cc2ccccc2)OS(=O)(=O)C=C1OCc1cccc(Cl)c1 (racemic)	5.10	< 4.80	5.14	5.17	≥ 20	50								
CCC1(Cc2ccccc2)OS(=O)(=O)C=C1OCc1ccc(C(C)(C)C)cc1 (racemic)	≤ 5.30	4.70	5.19	5.14	≥ 400	200								
CC1(C(c2ccccc2)c2ccccc2)OS(=O)(=O)C=C1OCc1ccccc1 (racemic)	< 3.40	< 4.10	< 4.10	< 4.10	≥ 400	200								
Nc1ccn(C[C@@H](CO)OCP(=O)(O)O)c(=O)n1 [CIDOFOVIR]	6.30	6.52			> 150	74	6.13	7.35	6.00	7.04	6.26	7.02	7.12	7.16
CCC1(Cc2ccccc2)OS(=O)(=O)C=C1OCc1ccc(C(F)(F)F)cc1 (racemic)	5.10	4.92	5.11	5.17	≥ 16	99								
CCC1(Cc2ccccc2)OS(=O)(=O)C=C1OC(c1ccccc1)c1ccccc1 (racemic)	< 3.40	< 3.40	< 4.10	< 4.10	≥ 80	> 200								
CCC1(CC)OS(=O)(=O)C=C1OCc1ccccc1	3.63	< 3.40	3.76	3.81	> 400	200								
Nc1nc2c(ncn2COCCO)c(=O)[nH]1 [ACYCLOVIR]			5.96	4.14	> 200	733							4.82	
CCC1(Cc2ccccc2)OS(=O)(=O)C=C1NCc1ccccc1 (configuration not stated)	< 4.10	< 4.10	4.43	4.49	≥ 80	92								
CCC1(Cc2ccccc2)OS(=O)(=O)C=C1OCC1CCCCC1 (racemic)	< 3.70	< 3.70	4.70	5.15	≥ 200	> 200								
CC(C)C1(Cc2ccccc2)OS(=O)(=O)C=C1OCc1ccccc1 (racemic)	< 3.40	< 3.40	< 4.10	< 4.80	≥ 80	200								
CCC1(Cc2ccccc2)OS(=O)(=O)C=C1OC (racemic)	< 3.40	< 3.40	3.77	3.55	> 400	> 200								
CCC1(Cc2ccccc2)OS(=O)(=O)C=C1OS(=O)(=O)c1ccc(C)cc1 (racemic)	< 4.10	< 4.10	< 4.10	< 4.10	400	109								
